Experimental data published in ChEMBL document CHEMBL5696442, “Discovery of type II inhibitors of TGFβ-activated kinase 1 (TAK1) and mitogen-activated protein kinase kinase kinase kinase 2 (MAP4K2)” (J Med Chem, 2015).
pIC50: −log10 of the molar value.

Legend:
Ephrin type-A receptor 2 [1] = biological target: T1, Ephrin type-A receptor 2 (Homo sapiens, UniProt P29317); experiment: Inhibition of EphA2 ACT labeling site in human Huh-7 cell lysate at 1 uM by KiNativ Profiling analysis relative to control; assay type: subcellular
T1 sequence (P29317 whole entry): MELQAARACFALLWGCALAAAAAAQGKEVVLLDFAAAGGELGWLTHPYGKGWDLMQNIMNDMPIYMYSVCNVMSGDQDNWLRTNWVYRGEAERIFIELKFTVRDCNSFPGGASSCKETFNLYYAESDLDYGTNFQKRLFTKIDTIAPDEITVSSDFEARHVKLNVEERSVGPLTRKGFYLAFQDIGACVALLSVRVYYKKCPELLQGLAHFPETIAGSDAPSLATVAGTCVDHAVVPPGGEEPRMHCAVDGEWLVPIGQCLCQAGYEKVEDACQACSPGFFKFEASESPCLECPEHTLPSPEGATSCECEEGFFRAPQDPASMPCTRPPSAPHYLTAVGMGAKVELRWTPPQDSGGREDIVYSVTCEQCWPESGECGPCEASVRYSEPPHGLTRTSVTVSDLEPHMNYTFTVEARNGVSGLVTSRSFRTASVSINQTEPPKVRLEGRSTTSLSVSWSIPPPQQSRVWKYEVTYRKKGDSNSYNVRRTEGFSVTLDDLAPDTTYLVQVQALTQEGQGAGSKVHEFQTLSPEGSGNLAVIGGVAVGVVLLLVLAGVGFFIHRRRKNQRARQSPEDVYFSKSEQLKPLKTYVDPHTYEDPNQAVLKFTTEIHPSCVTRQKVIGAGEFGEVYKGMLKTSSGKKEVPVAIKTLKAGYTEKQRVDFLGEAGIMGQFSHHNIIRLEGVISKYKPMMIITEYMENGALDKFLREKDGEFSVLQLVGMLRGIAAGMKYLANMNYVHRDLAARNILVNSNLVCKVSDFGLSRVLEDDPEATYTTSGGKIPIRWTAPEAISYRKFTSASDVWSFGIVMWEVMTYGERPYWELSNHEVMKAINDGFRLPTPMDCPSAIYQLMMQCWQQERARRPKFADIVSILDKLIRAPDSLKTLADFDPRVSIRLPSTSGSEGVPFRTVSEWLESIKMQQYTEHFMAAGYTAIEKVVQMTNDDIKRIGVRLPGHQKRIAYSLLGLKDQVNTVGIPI

[2] = biological target: T2, Mitogen-activated protein kinase kinase kinase kinase 2 (Homo sapiens, UniProt Q12851); experiment: Inhibition of MAP4K2 (unknown origin) Lys1 labeling site by KiNativ Profiling analysis
T2 sequence (Q12851 whole entry): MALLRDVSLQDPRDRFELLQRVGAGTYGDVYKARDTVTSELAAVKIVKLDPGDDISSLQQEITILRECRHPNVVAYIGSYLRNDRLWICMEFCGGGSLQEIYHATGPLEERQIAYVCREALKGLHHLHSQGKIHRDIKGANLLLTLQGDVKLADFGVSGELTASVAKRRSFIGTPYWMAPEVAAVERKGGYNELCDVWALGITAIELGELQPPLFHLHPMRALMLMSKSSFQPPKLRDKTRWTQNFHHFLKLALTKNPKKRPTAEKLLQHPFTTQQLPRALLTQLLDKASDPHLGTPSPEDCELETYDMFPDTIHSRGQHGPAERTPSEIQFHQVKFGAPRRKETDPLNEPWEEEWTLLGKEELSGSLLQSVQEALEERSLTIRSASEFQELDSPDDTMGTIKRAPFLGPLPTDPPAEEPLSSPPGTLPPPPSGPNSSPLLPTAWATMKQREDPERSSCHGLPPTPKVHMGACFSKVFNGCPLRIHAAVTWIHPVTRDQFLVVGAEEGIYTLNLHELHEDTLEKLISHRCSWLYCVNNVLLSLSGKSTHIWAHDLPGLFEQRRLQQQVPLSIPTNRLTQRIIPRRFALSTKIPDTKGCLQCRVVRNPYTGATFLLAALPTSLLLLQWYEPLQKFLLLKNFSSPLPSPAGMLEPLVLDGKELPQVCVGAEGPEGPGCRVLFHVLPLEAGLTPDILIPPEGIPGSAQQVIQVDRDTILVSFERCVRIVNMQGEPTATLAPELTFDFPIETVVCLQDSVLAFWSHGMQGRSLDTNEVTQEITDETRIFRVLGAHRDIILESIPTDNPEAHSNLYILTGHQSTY

[3] = biological target: T3, Tyrosine-protein kinase CSK (Homo sapiens, UniProt P41240); experiment: Inhibition of CSK (unknown origin) ACT labeling site by KiNativ Profiling analysis
Ephrin type-A receptor 2 [4] = biological target: T1, Ephrin type-A receptor 2; experiment: Inhibition of EphA2 (unknown origin) ACT labeling site by KiNativ Profiling analysis
[5] = biological target: T4, Mitogen-activated protein kinase kinase kinase 20 (Homo sapiens, UniProt Q9NYL2); experiment: Inhibition of ZAK (unknown origin) Lys1 labeling site by KiNativ Profiling analysis
Target sequence in this assay (Q9NYL2 whole entry): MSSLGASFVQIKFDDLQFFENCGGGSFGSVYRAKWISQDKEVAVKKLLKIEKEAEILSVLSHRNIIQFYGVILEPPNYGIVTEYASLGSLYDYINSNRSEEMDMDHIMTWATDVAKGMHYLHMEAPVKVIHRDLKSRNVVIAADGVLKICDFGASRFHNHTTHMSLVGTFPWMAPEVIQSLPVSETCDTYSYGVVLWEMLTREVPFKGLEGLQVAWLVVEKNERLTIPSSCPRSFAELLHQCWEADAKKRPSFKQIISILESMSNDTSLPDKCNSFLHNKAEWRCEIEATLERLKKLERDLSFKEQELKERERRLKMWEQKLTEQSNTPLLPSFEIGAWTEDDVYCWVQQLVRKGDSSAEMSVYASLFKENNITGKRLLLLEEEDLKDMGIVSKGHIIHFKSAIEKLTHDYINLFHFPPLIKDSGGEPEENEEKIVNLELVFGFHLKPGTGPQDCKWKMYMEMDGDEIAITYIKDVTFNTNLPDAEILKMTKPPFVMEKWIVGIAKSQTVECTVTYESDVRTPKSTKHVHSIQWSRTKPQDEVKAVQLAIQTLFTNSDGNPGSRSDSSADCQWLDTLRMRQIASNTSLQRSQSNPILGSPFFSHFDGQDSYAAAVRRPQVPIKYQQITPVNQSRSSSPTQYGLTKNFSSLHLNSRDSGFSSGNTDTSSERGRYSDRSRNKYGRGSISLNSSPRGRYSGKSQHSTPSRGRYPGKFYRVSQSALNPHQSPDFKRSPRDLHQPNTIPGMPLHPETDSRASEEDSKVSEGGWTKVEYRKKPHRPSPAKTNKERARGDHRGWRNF

[6] = biological target: T5, Mitogen-activated protein kinase kinase kinase kinase 2 (Homo sapiens) (UniProt Q12851); experiment: Inhibition of MAP4K2 Lys1 labeling site in human A-375 cells at 0.5 uM by KiNativ Profiling analysis relative to control; assay type: cell-based
T5 sequence (whole entry): T2 sequence (Q12851 whole entry)

[7] = biological target: T6, Tyrosine-protein kinase ABL1 (Homo sapiens, UniProt P00519); experiment: Inhibition of ABL ACT labeling site in human Huh-7 cell lysate at 1 uM by KiNativ Profiling analysis relative to control; assay type: subcellular
T6 sequence (P00519 whole entry): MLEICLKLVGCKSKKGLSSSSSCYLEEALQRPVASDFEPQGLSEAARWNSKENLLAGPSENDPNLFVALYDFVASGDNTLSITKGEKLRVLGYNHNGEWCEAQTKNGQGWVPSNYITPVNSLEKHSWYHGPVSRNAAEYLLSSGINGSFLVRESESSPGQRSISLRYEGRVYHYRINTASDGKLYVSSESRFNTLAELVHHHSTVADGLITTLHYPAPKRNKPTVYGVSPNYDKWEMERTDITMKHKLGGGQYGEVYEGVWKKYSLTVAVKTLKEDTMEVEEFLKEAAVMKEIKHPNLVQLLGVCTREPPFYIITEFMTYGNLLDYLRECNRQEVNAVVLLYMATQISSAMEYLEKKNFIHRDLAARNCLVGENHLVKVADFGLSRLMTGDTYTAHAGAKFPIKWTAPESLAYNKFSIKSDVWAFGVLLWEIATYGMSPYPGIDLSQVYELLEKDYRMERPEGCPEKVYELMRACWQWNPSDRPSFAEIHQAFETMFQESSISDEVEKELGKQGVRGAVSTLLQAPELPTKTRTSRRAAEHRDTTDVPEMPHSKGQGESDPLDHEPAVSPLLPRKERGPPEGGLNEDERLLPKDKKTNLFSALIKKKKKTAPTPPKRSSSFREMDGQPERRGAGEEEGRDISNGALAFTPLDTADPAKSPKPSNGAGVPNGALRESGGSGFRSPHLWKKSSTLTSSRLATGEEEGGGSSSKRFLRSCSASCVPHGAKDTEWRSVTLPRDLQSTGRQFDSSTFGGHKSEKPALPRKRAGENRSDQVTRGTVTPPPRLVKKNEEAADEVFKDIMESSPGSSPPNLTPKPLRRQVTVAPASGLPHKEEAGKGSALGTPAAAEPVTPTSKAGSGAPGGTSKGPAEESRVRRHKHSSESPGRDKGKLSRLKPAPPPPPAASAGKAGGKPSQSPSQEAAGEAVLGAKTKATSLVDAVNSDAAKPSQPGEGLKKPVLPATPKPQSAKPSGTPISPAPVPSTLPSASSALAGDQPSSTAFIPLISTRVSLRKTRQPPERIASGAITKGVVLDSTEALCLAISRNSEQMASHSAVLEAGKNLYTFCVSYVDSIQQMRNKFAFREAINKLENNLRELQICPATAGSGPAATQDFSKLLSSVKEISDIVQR

[8] = biological target: T7, Mitogen-activated protein kinase kinase kinase 7 (Homo sapiens, UniProt O43318); experiment: Inhibition of TAK1 (unknown origin) Lys2 labeling site by KiNativ Profiling analysis
T7 sequence (O43318 whole entry): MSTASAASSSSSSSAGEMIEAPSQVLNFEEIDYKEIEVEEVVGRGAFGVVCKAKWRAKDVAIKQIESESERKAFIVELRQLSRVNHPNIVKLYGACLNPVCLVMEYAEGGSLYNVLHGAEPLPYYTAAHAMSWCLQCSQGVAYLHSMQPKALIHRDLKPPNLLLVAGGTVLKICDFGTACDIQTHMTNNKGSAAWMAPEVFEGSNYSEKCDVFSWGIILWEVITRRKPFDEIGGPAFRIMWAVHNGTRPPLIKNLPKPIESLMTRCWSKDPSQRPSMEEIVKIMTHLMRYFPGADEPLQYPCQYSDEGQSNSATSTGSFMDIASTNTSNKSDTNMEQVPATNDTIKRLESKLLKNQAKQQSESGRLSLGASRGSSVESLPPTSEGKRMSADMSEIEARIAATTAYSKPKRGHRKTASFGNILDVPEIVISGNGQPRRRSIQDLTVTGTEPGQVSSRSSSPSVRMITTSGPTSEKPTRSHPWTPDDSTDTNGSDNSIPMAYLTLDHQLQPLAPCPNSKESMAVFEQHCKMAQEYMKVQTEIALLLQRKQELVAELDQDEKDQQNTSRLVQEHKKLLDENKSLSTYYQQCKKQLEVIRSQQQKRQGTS

[9] = biological target: T8, Mitogen-activated protein kinase 14 (Homo sapiens, UniProt Q16539); experiment: Inhibition of p38 alpha (unknown origin) by KiNativ Profiling analysis
T8 sequence (Q16539 whole entry): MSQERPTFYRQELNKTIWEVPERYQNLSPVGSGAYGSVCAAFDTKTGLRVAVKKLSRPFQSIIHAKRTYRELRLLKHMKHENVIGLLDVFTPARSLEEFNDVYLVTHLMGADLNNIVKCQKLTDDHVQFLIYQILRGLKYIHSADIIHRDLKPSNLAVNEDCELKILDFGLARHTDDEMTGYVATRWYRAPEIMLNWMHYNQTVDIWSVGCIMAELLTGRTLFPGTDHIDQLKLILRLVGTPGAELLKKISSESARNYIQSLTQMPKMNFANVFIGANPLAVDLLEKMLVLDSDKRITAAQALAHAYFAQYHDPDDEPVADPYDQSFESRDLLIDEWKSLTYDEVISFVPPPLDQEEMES

[10] = biological target: T6, Tyrosine-protein kinase ABL1; experiment: Inhibition of ABL Lys1 labeling site in human Huh-7 cell lysate at 1 uM by KiNativ Profiling analysis relative to control; assay type: subcellular
[11] = biological target: T4, Mitogen-activated protein kinase kinase kinase 20; experiment: Inhibition of ZAK Lys1 labeling site in human Huh-7 cell lysate at 1 uM by KiNativ Profiling analysis relative to control; assay type: subcellular
Target sequence in this assay (Q9NYL2 2-800 limits assumed): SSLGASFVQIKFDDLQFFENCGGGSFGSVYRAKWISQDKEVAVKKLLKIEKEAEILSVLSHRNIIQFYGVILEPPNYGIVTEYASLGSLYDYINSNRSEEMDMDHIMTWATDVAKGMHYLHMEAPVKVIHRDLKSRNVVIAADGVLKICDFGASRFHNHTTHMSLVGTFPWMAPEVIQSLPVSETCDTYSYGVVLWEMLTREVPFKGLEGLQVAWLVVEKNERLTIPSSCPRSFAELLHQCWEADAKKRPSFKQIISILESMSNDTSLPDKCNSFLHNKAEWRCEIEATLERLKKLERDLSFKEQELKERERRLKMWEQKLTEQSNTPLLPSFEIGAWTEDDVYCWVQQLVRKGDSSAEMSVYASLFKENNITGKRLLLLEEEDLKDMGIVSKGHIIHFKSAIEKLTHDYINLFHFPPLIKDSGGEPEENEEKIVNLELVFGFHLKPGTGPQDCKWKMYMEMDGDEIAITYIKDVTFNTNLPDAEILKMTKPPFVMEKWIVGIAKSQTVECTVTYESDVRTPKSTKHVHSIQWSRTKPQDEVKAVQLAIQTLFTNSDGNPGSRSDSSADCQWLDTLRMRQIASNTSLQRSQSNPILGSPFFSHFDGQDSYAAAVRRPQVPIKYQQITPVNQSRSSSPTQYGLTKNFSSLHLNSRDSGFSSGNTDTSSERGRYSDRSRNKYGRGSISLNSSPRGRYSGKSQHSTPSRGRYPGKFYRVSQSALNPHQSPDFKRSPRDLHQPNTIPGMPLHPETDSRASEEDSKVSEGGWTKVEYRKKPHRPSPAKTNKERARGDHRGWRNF

[12] = biological target: T3, Tyrosine-protein kinase CSK; experiment: Inhibition of CSK ACT labeling site in human Huh-7 cell lysate at 1 uM by KiNativ Profiling analysis relative to control; assay type: subcellular
[13] = biological target: T8, Mitogen-activated protein kinase 14; experiment: Inhibition of p38 alpha in human Huh-7 cell lysate at 1 uM by KiNativ Profiling analysis relative to control; assay type: subcellular
[14] = biological target: T9, Mitogen-activated protein kinase kinase kinase 7 (Homo sapiens) (UniProt O43318); experiment: Inhibition of TAK1 Lys2 labeling site in human A-375 cells at 0.5 uM by KiNativ Profiling analysis relative to control; assay type: cell-based
T9 sequence (whole entry): T7 sequence (O43318 whole entry)

BaF3 [15] = experiment: Antiproliferative activity against parental mouse BaF3 cells assessed reduction in cell viability measured after 48 hrs by Celltiter-glo assay; assay type: functional, cell-based; conditions: BaF3, 48 h
BaF3 [16] = experiment: Antiproliferative activity against parental mouse BaF3 cells harbouring Bcr/Abl assessed reduction in cell viability measured after 48 hrs by Celltiter-glo assay; assay type: functional, cell-based; conditions: BaF3, 48 h
Outline: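 Cells were grown with serial dilutions of compound for 48 h, and viability was read by CellTiter-Glo. IC50 was derived from the dose–response curve. Parental Ba/F3 cells were grown in the presence of interleukin 3. The BCR-ABL line is BCR-ABL-dependent Ba/F3.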

[17] = Cmax in Swiss albino mouse at 10 mg/kg, po measured upto 24 hrs by LC/MS/MS analysis; assay type: ADME, organism-based; conditions: in vivo
[18] = biological target: T10, Tyrosine-protein kinase Fes/Fps (Homo sapiens, UniProt P07332); experiment: Inhibition of FES (unknown origin) by KiNativ Profiling analysis
T10 sequence (P07332 whole entry): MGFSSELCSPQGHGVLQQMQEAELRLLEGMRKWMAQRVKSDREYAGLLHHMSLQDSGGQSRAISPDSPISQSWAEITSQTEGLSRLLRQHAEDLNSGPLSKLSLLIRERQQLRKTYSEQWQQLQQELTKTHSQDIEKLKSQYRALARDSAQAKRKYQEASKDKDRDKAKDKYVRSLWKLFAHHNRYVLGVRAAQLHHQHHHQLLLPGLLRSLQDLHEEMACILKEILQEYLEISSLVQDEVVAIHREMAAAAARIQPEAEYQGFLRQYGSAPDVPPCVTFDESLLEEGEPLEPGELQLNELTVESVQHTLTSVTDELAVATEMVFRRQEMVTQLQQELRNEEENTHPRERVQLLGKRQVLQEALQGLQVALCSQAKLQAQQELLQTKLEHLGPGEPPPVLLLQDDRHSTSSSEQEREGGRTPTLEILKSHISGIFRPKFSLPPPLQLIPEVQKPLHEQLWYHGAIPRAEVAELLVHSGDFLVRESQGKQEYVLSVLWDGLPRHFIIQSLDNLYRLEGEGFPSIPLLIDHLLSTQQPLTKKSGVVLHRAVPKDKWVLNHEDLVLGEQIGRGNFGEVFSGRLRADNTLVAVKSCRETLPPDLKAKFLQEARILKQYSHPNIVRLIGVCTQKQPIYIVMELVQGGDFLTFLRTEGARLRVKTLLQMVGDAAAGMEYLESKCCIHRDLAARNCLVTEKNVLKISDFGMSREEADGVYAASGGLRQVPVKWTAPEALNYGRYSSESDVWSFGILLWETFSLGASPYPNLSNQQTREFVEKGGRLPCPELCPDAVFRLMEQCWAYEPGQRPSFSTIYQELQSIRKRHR

[19] = Cmax in Swiss albino mouse at 1 mg/kg, iv measured upto 24 hrs by LC/MS/MS analysis; assay type: ADME, organism-based; conditions: in vivo
Outline: (§1)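 Male Swiss albino mice. […] Blood was taken into K2EDTA from three mice per time point, from 0 to 24 h. Plasma was precipitated with acetonitrile and analysed by LC/MS/MS (LLOQ 1.138 ng/mL).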

[20] = biological target: T10, Tyrosine-protein kinase Fes/Fps; experiment: Inhibition of FES Lys1 labeling site in human Huh-7 cell lysate at 1 uM by KiNativ Profiling analysis relative to control; assay type: subcellular
[21] = AUC last in Swiss albino mouse at 10 mg/kg, po measured upto 24 hrs by LC/MS/MS analysis; assay type: ADME, organism-based; conditions: in vivo
[22] = Half life in Swiss albino mouse at 1 mg/kg, iv measured upto 24 hrs by LC/MS/MS analysis; assay type: ADME, organism-based; conditions: in vivo; outline: as §1
[23] = biological target: Tyrosine-protein kinase Fer (Homo sapiens, UniProt P16591); experiment: Inhibition of FER (unknown origin) ACT labeling site by KiNativ Profiling analysis
[24] = AUC last in Swiss albino mouse at 1 mg/kg, iv measured upto 24 hrs by LC/MS/MS analysis; assay type: ADME, organism-based; conditions: in vivo; outline: as §1
[25] = Oral bioavailability in Swiss albino mouse at 10 mg/kg measured upto 24 hrs by LC/MS/MS analysis; assay type: ADME, organism-based; conditions: in vivo
Outline: (§2)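 Blood was taken at 0, 0.25, 0.5, 1, 2, 4, 6, 8, 12 and 24 h from three mice per time point, into K2EDTA. Plasma was acetonitrile-precipitated and analyzed by LC/MS/MS (LLOQ 1.138 ng/mL).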

[26] = Tmax in Swiss albino mouse at 10 mg/kg, po measured upto 24 hrs by LC/MS/MS analysis; assay type: ADME, organism-based; conditions: in vivo; outline: as §2
[27] = Volume of distribution at steady state in Swiss albino mouse at 1 mg/kg, iv measured upto 24 hrs by LC/MS/MS analysis; assay type: ADME, organism-based; conditions: in vivo
Outline: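 Blood was sampled at 0, 0.083, 0.25, 0.5, 1, 2, 4, 8, 12 and 24 h (three mice per point, K2EDTA). Plasma was precipitated with acetonitrile and quantified by LC/MS/MS (LLOQ 1.138 ng/mL).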

CCN1CCN(Cc2ccc(NC(=O)c3ccc(C)c(CCc4cnc5[nH]ccc5c4OC)c3)cc2C(F)(F)F)CC1
inhibition (Ephrin type-A receptor 2 [1]): 80.9% | pIC50 [2]: 7.69 | pIC50 [3]: 7.90 | pIC50 (Ephrin type-A receptor 2 [4]): 7.11 | pIC50 [5]: 7.14 | inhibition [6]: 84.3% | inhibition [7]: 92.8% | pIC50 [8]: 6.66 | pIC50 [9]: 7.15 | inhibition [10]: 77.2% | inhibition [11]: > 96% | inhibition [12]: 89.9% | inhibition [13]: 91.8% | inhibition [14]: 74.3% | pIC50 (BaF3 [15]): 5.32 | pIC50 (BaF3 [16]): 8.00

CCN1CCN(Cc2ccc(NC(=O)c3ccc(C)c(Oc4ncnc5[nH]c(C)cc45)c3)cc2C(F)(F)F)CC1
pIC50 [2]: 7.74 | Cmax [17]: 233 ng/mL | pIC50 [18]: 7.16 | Cmax [19]: 317 ng/mL | inhibition [20]: 82.7% | AUClast [21]: 2136 ng·h/mL | t1/2 [22]: 2.94 h | inhibition [6]: > 94% | inhibition [7]: 59.6% | pIC50 [8]: 7.39 | pIC50 [9]: 6.83 | pIC50 [23]: 7.13 | AUClast [24]: 554 ng·h/mL | F [25]: 38.6% | inhibition [13]: 82.8% | Tmax [26]: 4 h | inhibition [14]: 57.7% | pIC50 (BaF3 [15]): < 5.00 | Vdss [27]: 5.42 L/kg | pIC50 (BaF3 [16]): 7.70

CCN1CCN(Cc2ccc(NC(=O)c3ccc(C)c(Oc4ncnc5[nH]ncc45)c3)cc2C(F)(F)F)CC1
pIC50 [2]: 7.36 | Cmax [17]: 61.3 ng/mL | Cmax [19]: 280.3 ng/mL | AUClast [21]: 186.2 ng·h/mL | t1/2 [22]: 0.87 h | pIC50 [5]: 6.90 | inhibition [6]: 89.9% | inhibition [7]: 93% | pIC50 [8]: 7.12 | pIC50 [9]: 7.53 | inhibition [11]: 95.2% | AUClast [24]: 167.9 ng·h/mL | F [25]: 11.1% | inhibition [13]: 96.6% | Tmax [26]: 0.5 h | inhibition [14]: 86.5% | pIC50 (BaF3 [15]): 5.10 | Vdss [27]: 6.1 L/kg | pIC50 (BaF3 [16]): 7.26

CCN1CCN(Cc2ccc(NC(=O)c3ccc(C)c(Oc4ncnc5[nH]ccc45)c3)cc2C(F)(F)F)CC1
pIC50 [2]: 7.70 | Cmax [17]: 134 ng/mL | Cmax [19]: 230.9 ng/mL | AUClast [21]: 516.2 ng·h/mL | t1/2 [22]: 2.33 h | inhibition [6]: > 86% | inhibition [7]: 74.2% | pIC50 [8]: 7.35 | pIC50 [9]: 6.89 | AUClast [24]: 236.6 ng·h/mL | F [25]: 21.8% | inhibition [13]: 85.2% | Tmax [26]: 2 h | inhibition [14]: 77.7% | pIC50 (BaF3 [15]): 5.09 | Vdss [27]: 9.5 L/kg | pIC50 (BaF3 [16]): 7.26
